Experimental data taken from ChEMBL document CHEMBL1148336, “3-Aminopyrazole inhibitors of CDK2/cyclin A as antitumor agents. 1. Lead finding” (J Med Chem, 2004).
pIC50: −log10 of the molar value. ≈ marks a conversion by molar mass, not a printed value.

Legend:
[1] = target: Mitogen-activated protein kinase 1 (Homo sapiens, UniProt P28482); experiment: Inhibition of Mitogen-activated protein kinase 1 activity
How it was run: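 ERK-2 at 3 nM (insect-cell recombinant) with MBP in Tris-HCl pH 7.4 10 mM, MgCl2 10 mM, DTT 7.4 mM. ATP/33P-γ-ATP 2Km, substrate 5Km, 1% DMSO, 10 to 0.0015 μM compound, 30–90 min at room temperature. Dowex resin (formate, pH 3) removed free ATP; supernatant counted.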

[2] = target: 3-phosphoinositide-dependent protein kinase 1 (Homo sapiens, UniProt O15530); experiment: Inhibition of PDK1 kinase activity
How it was run: (§1)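 Radiometric kinase assay. Enzyme (0.7–100 nM) and substrate (5Km) incubated with ATP/33P-γ-ATP (2Km) and compound serially diluted 3-fold from 10 to 0.0015 μM, 1% DMSO, 30–90 min at room temperature. Product separated by SPA, Dowex or phosphocellulose filter, then counted.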

[3] = target: Glycogen synthase kinase-3 beta (Homo sapiens, UniProt P49841); experiment: Inhibition of Glycogen synthase kinase-3 beta
How it was run: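 GSK-3β at 20 nM (in-house, insect cells), MBP substrate, 50 mM Hepes pH 7.5, 3 mM MgCl2, 3 mM MnCl2, 1 mM DTT, 3 μM NaVO3. ATP/33P-γ-ATP 2Km, substrate 5Km, 1% DMSO. 3-fold dilutions from 10 μM, 30–90 min at room temperature. SPA.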

[4] = target: Cyclin-dependent kinase 4/cyclin D1 (Homo sapiens, UniProt P11802)
[5] = target: RAC-alpha serine/threonine-protein kinase (Homo sapiens, UniProt P31749); experiment: Inhibition of Protein kinase B (Akt-1)
How it was run: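 Recombinant AKT-1 (insect cells), 5 nM, with AKTtide in 10 mM Tris-HCl pH 7.4, 10 mM MgCl2, 7.4 mM DTT. ATP/33P-γ-ATP at 2Km, substrate at 5Km, 1% DMSO. 3-fold dilutions from 10 μM, 30–90 min at room temperature. Dowex resin separation, supernatant radioactivity counted.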

Rattus norvegicus [6] = experiment: In vivo maximum time required for clearance of compound after oral (po) administration at a dose of 10 mg/kg was measured in rats; assay type: ADME, organism-based; design: dose 10 mg/kg, route oral
How it was run: (§2)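 Male Sprague Dawley rats (~270), fasted overnight, received a single iv or oral dose in PEG400, 4% Tween 80/dextrose (60:40), three rats per route. Jugular/catheter blood was drawn predose and at 5, 15 and 30 min and 1, 2, 4, 6 and 24 h, and plasma was analysed by LC/MS/MS. Analysis was noncompartmental: Cmax/Tmax observed, AUC by linear trapezoidal rule, and F from dose-normalized oral/iv AUC.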

Rattus norvegicus [7] = experiment: In vivo area under curve was determined for the compound after oral (po) administration at a dose of 10 mg/kg in rats; assay type: ADME, organism-based; design: dose 10 mg/kg, route oral; how it was run: as §2
Rattus norvegicus [8] = experiment: Maximal concentration in male Sprague-Dawley rats after 5 mg/kg intravenous dose; assay type: ADME, organism-based; design: dose 5 mg/kg, route intravenous; conditions: in vivo; how it was run: as §2
[9] = Total body clearance was evaluated for the compound after i.v. administration at a dose of 5 mg/kg was measured in rats; assay type: ADME, organism-based; design: dose 5 mg/kg, route intravenous; conditions: rat, in vivo, iv; how it was run: as §2
[10] = target: Serine/threonine-protein kinase PLK1 (Homo sapiens, UniProt P53350); experiment: Inhibition of PLK1 kinase; how it was run: as §1
[11] = target: Mitogen-activated protein kinase 14 (Homo sapiens, UniProt Q16539); experiment: Inhibition of Mitogen-activated protein kinase p38 alpha; how it was run: as §1
[12] = Ability of compound to bind to plasma protein was evaluated in HSA cells; assay type: ADME, cell-based; conditions: mouse, HSA cells (so in the source), read-out: PPB
How it was run: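 HPLC retention time measured on a column coupled with human serum albumin. Percent bound is assigned by comparing the retention time with those of known standards.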

[13] = Steady-state volume of distribution was evaluated for the compound after i.v. administration at a dose of 5 mg/kg was measured in rats; assay type: ADME, organism-based; design: dose 5 mg/kg, route intravenous; conditions: rat, in vivo, iv, read-out: Vss; how it was run: as §2
[14] = target: Aurora kinase A (Homo sapiens) (UniProt O14965); experiment: Inhibition of Aurora kinase A
[15] = target: Tyrosine-protein kinase Lck (Homo sapiens, UniProt P06239); experiment: Inhibition of p56 lck tyrosine kinase; how it was run: as §1
[16] = target: Mast/stem cell growth factor receptor Kit (Homo sapiens, UniProt P10721); experiment: Inhibition of KIT kinase activity; how it was run: as §1
[17] = target: Vascular endothelial growth factor receptor 2 (Homo sapiens, UniProt P35968); experiment: Inhibition of VEGFR-2 kinase activity; how it was run: as §1
[18] = target: Tyrosine-protein kinase ABL (Homo sapiens, UniProt P00519+P42684); experiment: Inhibition of V-abl tyrosine kinase (ABL); assay type: protein assay
How it was run: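 ABL at 1.2 nM, recombinant from insect cells, with MBP in 50 mM Hepes pH 7.5, 3 mM MgCl2, 3 mM MnCl2, 1 mM DTT, 3 μM NaVO3. 2Km ATP/33P-γ-ATP, 5Km substrate, 1% DMSO. 3-fold series from 10 μM, 30–90 min at room temperature. SPA readout.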

[19] = Solubility of compound was determined in buffer at a pH of 7; assay type: physicochemical; conditions: pH 7
How it was run: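 Nonequilibrium turbidimetric solubility. 10 mM DMSO stock was diluted into pH 7 buffer (2.5% DMSO), and turbidity was read at 50 and 250 μM. Solubility is the average of the highest clear and lowest turbid concentrations.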

Insulin receptor = Insulin receptor (Homo sapiens, UniProt P06213); experiment: Inhibition of IR kinase activity; how it was run: as §1
[20] = target: Vascular endothelial growth factor receptor 3 (Homo sapiens, UniProt P35916); experiment: Inhibition of Vascular endothelial growth factor receptor 3; how it was run: as §1
Rattus norvegicus [21] = experiment: In vivo area under curve was determined for the compound after i.v. administration at a dose of 5 mg/kg in rats; assay type: ADME, organism-based; design: dose 5 mg/kg, route intravenous; conditions: iv; how it was run: as §2
[22] = In vivo retention time was evaluated for the compound after i.v. administration at a dose of 5 mg/kg was measured in rats; assay type: ADME, organism-based; design: dose 5 mg/kg, route intravenous; conditions: rat, iv; how it was run: as §2
[23] = target: Tyrosine-protein kinase Lyn (Homo sapiens, UniProt P07948); experiment: Inhibition of Protein tyrosine kinase Lyn; how it was run: as §1
Rattus norvegicus [24] = experiment: In vivo half-life period for compound after i.v. administration at a dose of 5 mg/kg was measured in rats; assay type: ADME, organism-based; design: dose 5 mg/kg, route intravenous; conditions: iv; how it was run: as §2
[25] = Oral bioavailability after oral (po) administration at a dose of 10 mg/kg was measured in rats; assay type: ADME, organism-based; conditions: rat, in vivo, read-out: Bioavailabiility; how it was run: as §2
Rattus norvegicus [26] = experiment: In vivo half-life period for compound after oral (po) administration at a dose of 10 mg/kg was measured in rats; assay type: ADME, organism-based; design: dose 10 mg/kg, route oral; how it was run: as §2
Casein kinase II = Casein kinase II (Homo sapiens, UniProt P19784+P67870+P68400); experiment: Inhibition of Casein kinase 2; assay type: protein-complex assay
How it was run: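 33P-γ-ATP/ATP at 2Km, substrate 5Km, 1% DMSO, 3-fold dilutions from 10 μM, 30–90 min at room temperature. Phosphorylated substrate counted by SPA. Four-parameter logistic IC50, mean of at least two experiments.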

[27] = target: Fibroblast growth factor receptor 1 (Homo sapiens, UniProt P11362); experiment: Inhibition of Fibroblast growth factor receptor 1
How it was run: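 Radiolabelled ATP at 2Km, substrate 5Km, 1% DMSO, compound 10 to 0.0015 μM, 30–90 min at room temperature. SPA capture.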

Rattus norvegicus [28] = experiment: Maximal concentration in male Sprague-Dawley rats after 10 mg/kg oral dose; assay type: ADME, organism-based; design: dose 10 mg/kg, route oral; conditions: in vivo; how it was run: as §2

Chain of Casein kinase II (P67870 whole entry): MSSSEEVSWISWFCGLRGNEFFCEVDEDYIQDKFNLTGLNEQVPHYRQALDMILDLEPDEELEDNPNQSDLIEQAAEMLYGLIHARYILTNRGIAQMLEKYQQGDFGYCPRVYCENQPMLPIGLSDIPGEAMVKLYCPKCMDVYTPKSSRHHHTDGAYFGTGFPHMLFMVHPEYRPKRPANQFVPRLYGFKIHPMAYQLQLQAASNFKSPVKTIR
Chain of Casein kinase II (P68400 whole entry): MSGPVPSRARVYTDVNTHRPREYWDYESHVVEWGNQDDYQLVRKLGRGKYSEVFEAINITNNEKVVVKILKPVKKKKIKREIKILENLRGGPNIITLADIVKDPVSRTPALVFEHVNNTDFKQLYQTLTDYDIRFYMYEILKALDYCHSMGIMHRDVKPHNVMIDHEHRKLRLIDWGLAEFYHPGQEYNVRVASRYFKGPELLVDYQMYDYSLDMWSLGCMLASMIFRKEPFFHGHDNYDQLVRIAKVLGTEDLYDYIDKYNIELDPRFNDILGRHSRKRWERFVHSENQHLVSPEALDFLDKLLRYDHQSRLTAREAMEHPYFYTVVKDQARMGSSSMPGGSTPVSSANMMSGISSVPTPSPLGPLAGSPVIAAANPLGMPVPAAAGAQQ
Chain of Casein kinase II (P19784 whole entry): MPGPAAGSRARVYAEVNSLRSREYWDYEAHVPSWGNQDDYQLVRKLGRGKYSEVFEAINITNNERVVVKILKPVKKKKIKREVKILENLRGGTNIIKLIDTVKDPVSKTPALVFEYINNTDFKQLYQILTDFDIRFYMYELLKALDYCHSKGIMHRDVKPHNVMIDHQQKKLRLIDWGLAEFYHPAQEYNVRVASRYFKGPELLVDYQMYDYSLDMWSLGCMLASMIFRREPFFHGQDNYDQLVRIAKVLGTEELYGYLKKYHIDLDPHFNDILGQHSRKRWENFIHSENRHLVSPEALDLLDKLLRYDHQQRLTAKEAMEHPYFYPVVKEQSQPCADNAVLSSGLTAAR
Chain of Tyrosine-protein kinase Lck (P06239 whole entry): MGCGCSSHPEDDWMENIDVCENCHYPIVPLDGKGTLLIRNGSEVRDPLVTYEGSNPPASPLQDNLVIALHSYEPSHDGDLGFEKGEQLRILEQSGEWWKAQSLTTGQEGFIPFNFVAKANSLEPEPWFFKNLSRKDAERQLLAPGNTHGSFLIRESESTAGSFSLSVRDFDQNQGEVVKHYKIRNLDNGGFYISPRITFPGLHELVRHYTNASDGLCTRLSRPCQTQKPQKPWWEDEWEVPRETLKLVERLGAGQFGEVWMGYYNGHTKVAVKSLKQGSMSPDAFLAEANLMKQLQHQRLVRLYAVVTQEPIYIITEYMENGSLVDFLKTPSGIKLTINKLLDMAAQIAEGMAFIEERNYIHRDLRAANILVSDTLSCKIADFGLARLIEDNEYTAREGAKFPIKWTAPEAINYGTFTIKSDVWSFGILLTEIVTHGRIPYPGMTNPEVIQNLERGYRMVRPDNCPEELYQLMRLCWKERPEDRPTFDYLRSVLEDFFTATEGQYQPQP
Chain of Serine/threonine-protein kinase PLK1 (P53350 whole entry): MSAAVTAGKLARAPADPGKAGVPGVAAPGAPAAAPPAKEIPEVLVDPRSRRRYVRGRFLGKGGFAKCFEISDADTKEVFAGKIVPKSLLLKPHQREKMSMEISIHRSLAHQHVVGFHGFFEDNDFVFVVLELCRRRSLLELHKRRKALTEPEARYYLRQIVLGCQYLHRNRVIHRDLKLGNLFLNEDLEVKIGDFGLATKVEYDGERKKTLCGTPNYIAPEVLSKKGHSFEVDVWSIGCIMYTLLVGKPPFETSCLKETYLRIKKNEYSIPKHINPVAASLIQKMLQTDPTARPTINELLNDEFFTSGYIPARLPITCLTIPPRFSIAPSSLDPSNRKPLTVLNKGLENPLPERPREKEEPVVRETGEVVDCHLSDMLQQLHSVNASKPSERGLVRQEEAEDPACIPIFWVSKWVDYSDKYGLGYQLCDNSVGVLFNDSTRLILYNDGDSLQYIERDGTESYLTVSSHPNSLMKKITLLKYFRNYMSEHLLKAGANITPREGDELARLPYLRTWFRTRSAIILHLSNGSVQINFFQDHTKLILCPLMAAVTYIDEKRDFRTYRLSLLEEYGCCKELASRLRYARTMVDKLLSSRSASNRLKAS
Chain of Vascular endothelial growth factor receptor 3 (P35916 whole entry): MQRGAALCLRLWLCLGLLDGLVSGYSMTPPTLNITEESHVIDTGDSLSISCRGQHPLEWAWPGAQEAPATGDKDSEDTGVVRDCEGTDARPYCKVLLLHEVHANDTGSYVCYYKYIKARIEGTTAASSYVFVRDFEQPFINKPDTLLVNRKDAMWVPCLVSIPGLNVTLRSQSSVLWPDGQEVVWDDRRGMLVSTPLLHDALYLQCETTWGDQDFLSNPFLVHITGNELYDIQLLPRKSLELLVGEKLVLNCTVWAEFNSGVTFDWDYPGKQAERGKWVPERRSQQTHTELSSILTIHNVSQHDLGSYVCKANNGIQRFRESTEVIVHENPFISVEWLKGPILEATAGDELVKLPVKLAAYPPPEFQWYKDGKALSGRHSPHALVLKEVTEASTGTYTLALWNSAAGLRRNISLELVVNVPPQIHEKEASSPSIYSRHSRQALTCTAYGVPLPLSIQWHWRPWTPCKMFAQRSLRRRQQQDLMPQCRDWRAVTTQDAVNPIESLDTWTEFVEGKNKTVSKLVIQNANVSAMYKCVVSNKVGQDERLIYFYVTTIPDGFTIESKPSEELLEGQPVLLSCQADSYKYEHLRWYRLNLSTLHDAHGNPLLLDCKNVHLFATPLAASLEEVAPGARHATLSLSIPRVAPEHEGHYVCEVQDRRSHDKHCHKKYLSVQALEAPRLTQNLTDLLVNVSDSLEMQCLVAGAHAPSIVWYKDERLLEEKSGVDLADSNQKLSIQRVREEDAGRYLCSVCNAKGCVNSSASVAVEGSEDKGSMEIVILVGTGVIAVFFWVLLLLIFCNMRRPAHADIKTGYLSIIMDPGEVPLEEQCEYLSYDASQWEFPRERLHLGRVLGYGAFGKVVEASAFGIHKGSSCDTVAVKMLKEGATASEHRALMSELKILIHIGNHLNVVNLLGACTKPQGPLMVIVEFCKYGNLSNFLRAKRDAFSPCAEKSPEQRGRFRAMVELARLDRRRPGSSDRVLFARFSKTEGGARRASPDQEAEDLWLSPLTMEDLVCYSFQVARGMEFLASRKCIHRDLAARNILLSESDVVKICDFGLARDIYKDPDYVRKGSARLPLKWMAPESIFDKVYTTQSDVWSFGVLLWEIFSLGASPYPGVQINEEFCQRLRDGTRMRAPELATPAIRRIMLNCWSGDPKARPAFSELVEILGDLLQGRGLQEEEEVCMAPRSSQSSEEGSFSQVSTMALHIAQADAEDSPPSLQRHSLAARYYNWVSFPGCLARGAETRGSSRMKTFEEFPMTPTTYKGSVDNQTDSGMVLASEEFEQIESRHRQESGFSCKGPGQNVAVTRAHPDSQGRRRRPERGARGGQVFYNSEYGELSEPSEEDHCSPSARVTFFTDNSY
Chain of Aurora kinase A (Homo sapiens) (O14965 whole entry, looked up): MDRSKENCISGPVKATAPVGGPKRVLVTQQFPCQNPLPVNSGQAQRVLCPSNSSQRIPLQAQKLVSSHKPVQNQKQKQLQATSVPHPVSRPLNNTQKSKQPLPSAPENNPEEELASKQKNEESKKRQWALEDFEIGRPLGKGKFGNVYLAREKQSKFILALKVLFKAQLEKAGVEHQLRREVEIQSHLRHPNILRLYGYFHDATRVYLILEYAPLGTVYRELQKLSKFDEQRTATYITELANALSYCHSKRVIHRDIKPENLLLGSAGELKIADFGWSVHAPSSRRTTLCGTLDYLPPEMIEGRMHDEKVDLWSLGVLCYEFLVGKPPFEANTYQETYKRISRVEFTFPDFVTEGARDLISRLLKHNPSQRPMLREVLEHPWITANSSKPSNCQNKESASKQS
Chain of Mast/stem cell growth factor receptor Kit (P10721 whole entry): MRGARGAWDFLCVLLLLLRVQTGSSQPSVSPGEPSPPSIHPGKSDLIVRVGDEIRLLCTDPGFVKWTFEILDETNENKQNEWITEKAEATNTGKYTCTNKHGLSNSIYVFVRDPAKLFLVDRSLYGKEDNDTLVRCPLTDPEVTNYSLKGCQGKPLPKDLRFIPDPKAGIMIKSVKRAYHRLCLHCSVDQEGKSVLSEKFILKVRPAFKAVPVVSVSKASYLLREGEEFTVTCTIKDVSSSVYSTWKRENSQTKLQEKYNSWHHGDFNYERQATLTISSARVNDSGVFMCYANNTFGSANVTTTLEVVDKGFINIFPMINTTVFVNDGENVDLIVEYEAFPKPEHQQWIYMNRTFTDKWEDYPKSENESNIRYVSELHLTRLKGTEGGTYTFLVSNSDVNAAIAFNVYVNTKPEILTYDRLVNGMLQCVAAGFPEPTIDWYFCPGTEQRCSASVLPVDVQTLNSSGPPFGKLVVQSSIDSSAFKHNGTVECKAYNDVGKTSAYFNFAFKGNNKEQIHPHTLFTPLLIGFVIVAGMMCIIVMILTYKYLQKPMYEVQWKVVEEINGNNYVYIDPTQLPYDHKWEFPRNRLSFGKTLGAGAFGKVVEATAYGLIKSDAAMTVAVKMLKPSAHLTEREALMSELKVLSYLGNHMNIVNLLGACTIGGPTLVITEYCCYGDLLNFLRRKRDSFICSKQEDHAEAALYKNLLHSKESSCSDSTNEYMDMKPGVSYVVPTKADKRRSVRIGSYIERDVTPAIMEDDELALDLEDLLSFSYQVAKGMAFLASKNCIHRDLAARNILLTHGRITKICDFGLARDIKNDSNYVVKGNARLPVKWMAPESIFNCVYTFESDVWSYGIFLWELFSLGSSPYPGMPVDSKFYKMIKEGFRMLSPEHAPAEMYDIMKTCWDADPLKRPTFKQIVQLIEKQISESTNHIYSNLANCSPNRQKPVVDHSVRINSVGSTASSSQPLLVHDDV

O=C(Cc1ccc2ccccc2c1)Nc1cc(C2CC2)n[nH]1
pIC50 [1]: 5.34
pIC50 [2]: < 5.00
pIC50 [3]: 5.72
pIC50 [4]: < 5.00
pIC50 [5]: < 5.00
T max (Rattus norvegicus [6]): 1.39 h
AUC total (Rattus norvegicus [7]): 38.18 µM·h
Cmax (Rattus norvegicus [8]): 19.4 µM
clearance [9]: 13.5 mL/min/kg
pIC50 [10]: < 5.00
pIC50 [11]: < 5.00
fraction unbound [12]: 0.01
Vd [13]: 1.06 L/kg
pIC50 [14]: < 5.00
pIC50 [15]: < 5.00
pIC50 [16]: < 5.00
pIC50 [17]: < 5.00
IC50 [18]: > 10 µM
solubility [19]: 22 µM (≈ 6.41 µg/mL)
pIC50 (Insulin receptor): < 5.00
pIC50 [20]: < 5.00
AUC total (Rattus norvegicus [21]): 21.24 µM·h
MRT [22]: 1.31 h
pIC50 [23]: < 5.00
T1/2 (Rattus norvegicus [24]): 1 h
bioavailability [25]: 89.8%
T1/2 (Rattus norvegicus [26]): 2.38 h
pIC50 (Casein kinase II): < 5.00
pIC50 [27]: < 5.00
Cmax (Rattus norvegicus [28]): 9.63 µM
